Data set [1] can be described thus: Plasma concentration after intravenous aministration at 1hr, (1 mg/kg, n=3). It is filed as ADME, organism-based. Particulars: rat. The procedure, abridged: (§1)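 Rats dosed intravenously at 1 mg/kg (n = 3). Plasma drug concentrations were measured at 30 min and at 1 h (60 min) and reported in µM.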
Data set [2] can be described thus: Plasma concentration after intravenous aministration at 30 min. (1 mg/kg, n=3). The data set is classed as ADME, organism-based. Particulars: rat. The procedure, abridged:
as §1

In the next data set the target is Prothrombin (Homo sapiens, UniProt P00734). Briefly: Inhibitory constant against human coagulation factor II (thrombin) for selectivity within coagulation cascade.
For the next data set, the target named is T1, Serine protease 1 (Bos taurus, UniProt P00760).
T1 sequence (P00760 whole entry): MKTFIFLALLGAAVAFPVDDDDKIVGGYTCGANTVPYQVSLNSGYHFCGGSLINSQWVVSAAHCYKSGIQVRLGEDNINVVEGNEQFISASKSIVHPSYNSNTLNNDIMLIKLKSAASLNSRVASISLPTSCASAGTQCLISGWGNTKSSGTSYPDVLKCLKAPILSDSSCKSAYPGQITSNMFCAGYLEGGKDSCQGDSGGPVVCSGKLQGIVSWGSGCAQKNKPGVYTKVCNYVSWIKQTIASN
Briefly: Inhibitory constant against bovine trypsin for general specificity against serine proteases.

In the next data set the target is Coagulation factor X (Homo sapiens, UniProt P00742). Briefly: Inhibitory constant against human coagulation factor Xa (fXa).
Sequence of Coagulation factor X (P00742 41-179 limits assumed): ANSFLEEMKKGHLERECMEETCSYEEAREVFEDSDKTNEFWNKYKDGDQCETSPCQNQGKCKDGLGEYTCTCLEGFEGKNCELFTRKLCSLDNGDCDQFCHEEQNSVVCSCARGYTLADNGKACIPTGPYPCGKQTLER
Sequence of Coagulation factor X (P00742 235-488 limits assumed): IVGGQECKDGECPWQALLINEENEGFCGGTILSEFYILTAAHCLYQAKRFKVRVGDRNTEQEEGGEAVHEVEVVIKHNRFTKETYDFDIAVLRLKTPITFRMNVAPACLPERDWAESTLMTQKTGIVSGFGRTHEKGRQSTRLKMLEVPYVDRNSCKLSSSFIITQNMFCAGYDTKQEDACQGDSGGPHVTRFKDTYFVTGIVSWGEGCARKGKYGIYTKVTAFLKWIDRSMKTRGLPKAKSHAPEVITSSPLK
Data set [3] is described as follows: Plasma concentration after oral aministration at 1 hr. (10 mg/kg). It is filed as ADME, organism-based. Particulars: rat. The procedure, abridged:
(§2)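 Rats were dosed orally at 10 mg/kg. Plasma drug concentrations were measured at 1, 2 and 4 h and reported in µM.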

Data set [4] can be described thus: Plasma concentration after oral aministration at 4 hr. (10 mg/kg). It is filed as ADME, organism-based. Particulars: rat. The procedure, abridged:
as §2

A short description of data set [5]: Plasma concentration after intravenous aministration at 60 min. (1 mg/kg, n=3). Particulars: rat. It is filed as ADME, organism-based. The procedure, abridged: as §1
Data set [6] can be described thus: Plasma concentration after oral aministration at 2 hr. (10 mg/kg). The data set is classed as ADME, organism-based. Particulars: rat. The procedure, abridged:
as §2

Consider five compounds from ChEMBL document CHEMBL1135740, “Design, synthesis, and activity of a novel series of factor Xa inhibitors: optimization of arylamidine groups” (J Med Chem, 2002).

In [1], `N=C(N)c1ccc(O)c(Oc2cc(C(=O)O)cc(Oc3cccc(C4=NCCN4)c3)n2)c1` returned a concentration at 1 h of 1400 nM. This compound showed a concentration at 0.5 h in [2] of 3000 nM.
In the case of `N=C(N)c1cccc(Oc2cc(C(=O)O)cc(Oc3cccc(C(=N)N)c3)n2)c1`, the concentration at 0.5 h in data set [2] worked out at 800 nM.
The same measure, in the same setting: then `Cc1c(F)c(Oc2cccc(C(=N)N)c2)nc(Oc2cccc(C(=N)N)c2)c1F`, with 100 nM.
As usually defined, the Ki is the equilibrium dissociation constant of an inhibitor or competing ligand from its target. As for `N=C(N)c1cccc(Oc2cc(C(=O)O)cc(Oc3cc(C(=N)N)ccc3O)n2)c1`, the results for the Ki at Prothrombin, at Serine protease 1 and at Coagulation factor X were 5.1 µM, 520 nM and 6 nM, respectively. This compound displayed a concentration at 0.5 h in data set [2] of 1900 nM.
As for `CN1CCN=C1c1cccc(Oc2cc(C(=O)O)cc(Oc3cc(C(=N)N)ccc3O)n2)c1`, the concentration at 1 h turned out to be 1400 nM in data set [3] and 400 nM in [5]. The concentration at 4 h in data set [4] amounted to 100 nM. Besides, in [2], the concentration at 0.5 h came to 1100 nM. In [6], this compound returned a concentration at 2 h of 200 nM.
